Laboratory results reported in ChEMBL document CHEMBL1124070, “Potential anticancer agents: 5-(N-substituted-aminocarbonyl)- and 5-(N-substituted-aminothiocarbonyl)-5,6,7,8-tetrahydrofolic acids” (J Med Chem, 1988).
Active and inactive are the calls of the source. The calls are words filed in the database; no cut-off is given here.

What was measured:
[1] = system: L1210; assay: Compound was tested for activity against L1210 cells in mice; IA=Inactive; format: functional, cell-based; conditions: Mus musculus
[2] = Compound was tested for activity against 10 isolated folate-utilizing enzymes; IA=Inactive
[3] = system: HEp-2; assay: Effective dose required to inhibit colony formation of H.Ep-2 cells; format: functional; conditions: Homo sapiens, read-out: ED50 (the source's name)
Method in brief: (§1)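 Colony-forming viability assay in H.Ep.-2 cells. The ED50 is the concentration that inhibits colony formation by 50%.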

[4] = system: P388; assay: Compound was tested for cytotoxicity against P388 cells; IA=Inactive; format: functional, cell-based; conditions: Mus musculus
[5] = system: HEp-2; assay: Dose of compound required to inhibit colony formation of H.Ep-2 cells; format: functional, cell-based; conditions: Homo sapiens; method in brief: as §1

SMILES	Activity [2]	EC50 [3] [µM]	IC50 [5] [µM]	Cytotoxicity [1]	Cytotoxicity [4]
Nc1nc(O)c2c(n1)NCC(CNc1ccc(C(=O)NC(CCC(=O)O)C(=O)O)cc1)N2/C(S)=N/c1ccccc1 (stereo not given)	inactive	–	–	inactive	–
CCOC(=O)CCCCCCCC/N=C(\S)N1c2c(O)nc(N)nc2NCC1CNc1ccc(C(=O)NC(CCC(=O)O)C(=O)O)cc1 (stereo not given)	–	–	> 25	–	inactive
CCOC(=O)CCCCCCNC(=O)N1c2c(O)nc(N)nc2NCC1CNc1ccc(C(=O)NC(CCC(=O)O)C(=O)O)cc1 (stereo not given)	–	4	–	–	inactive
CCOC(=O)CCCCCNC(=O)N1c2c(O)nc(N)nc2NCC1CNc1ccc(C(=O)NC(CCC(=O)O)C(=O)O)cc1 (stereo not given)	–	13	–	–	inactive
CCOC(=O)CCCCCCC/N=C(\S)N1c2c(O)nc(N)nc2NCC1CNc1ccc(C(=O)NC(CCC(=O)O)C(=O)O)cc1 (stereo not given)	–	–	> 25	–	–
CCOC(=O)CCCCCC/N=C(\S)N1c2c(O)nc(N)nc2NCC1CNc1ccc(C(=O)NC(CCC(=O)O)C(=O)O)cc1 (stereo not given)	–	–	> 25	–	–

Further lines, with some results ahead:

Activity [2]	EC50 [3] [µM]	IC50 [5] [µM]	SMILES	Cytotoxicity [1]	Cytotoxicity [4]
–	35	–	CCOC(=O)CCCCCCCCNC(=O)N1c2c(O)nc(N)nc2NCC1CNc1ccc(C(=O)NC(CCC(=O)O)C(=O)O)cc1 (stereo not given)	–	inactive
inactive	–	–	NC(=O)N1c2c(O)nc(N)nc2NCC1CNc1ccc(C(=O)NC(CCC(=O)O)C(=O)O)cc1 (stereo not given)	inactive	–
inactive	–	–	CC/N=C(\S)N1c2c(O)nc(N)nc2NCC1CNc1ccc(C(=O)NC(CCC(=O)O)C(=O)O)cc1 (stereo not given)	inactive	–
inactive	–	–	Nc1nc(O)c2c(n1)NCC(CNc1ccc(C(=O)NC(CCC(=O)O)C(=O)O)cc1)N2C(=O)NCCCl (stereo not given)	inactive	–
–	24	–	CCOC(=O)CCCCCCCNC(=O)N1c2c(O)nc(N)nc2NCC1CNc1ccc(C(=O)NC(CCC(=O)O)C(=O)O)cc1 (stereo not given)	–	–
–	–	> 25	CCOC(=O)CCCCC/N=C(\S)N1c2c(O)nc(N)nc2NCC1CNc1ccc(C(=O)NC(CCC(=O)O)C(=O)O)cc1 (stereo not given)	–	–
